The source made the active and inactive calls. The calls are words filed in the database; no cut-off is given here.
Assays:
[1] = tested on: Mus musculus; experiment: Central nervous system depressant activity in CF albino mouse assessed as inhibition of spontaneous motor activity at 500 mg/kg, po measured within 15 mins relative to control; type: functional; conditions: for inhibition in vivo at 500 mg/kg: 0.25 h
Procedure, shortened: (§1)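 Male CF mice got 500 mg/kg orally as a 0.2% agar suspension. Scoring was at peak drug effect on a 0-4+ scale. Scores were judged together from percentage inhibition of spontaneous motor activity, a ptotic index based on percentage eye closure, and the degree of sedation.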

[2] = tested on: Mus musculus; experiment: Central nervous system depressant activity in CF albino mouse assessed as eye closure rate at 500 mg/kg, po relative to control; type: functional; procedure, shortened: as §1
[3] = tested on: Mus musculus; experiment: Central nervous system depressant activity in CF albino mouse assessed as induction of sedation without arousability at 500 mg/kg, po; type: functional, organism-based; parameters: dose 500 mg/kg; procedure, shortened: as §1
[4] = tested on: Mus musculus; experiment: Toxicity in CF albino mouse assessed as tremor at 500 mg/kg, po; type: organism-based; parameters: dose 500 mg/kg, route oral; conditions: in vivo
[5] = tested on: Mus musculus; experiment: Toxicity in CF albino mouse assessed as mild convulsion at 500 mg/kg, po; type: organism-based; parameters: dose 500 mg/kg, route oral; conditions: in vivo
[6] = tested on: Mus musculus; experiment: Anticonvulsant activity in po dosed CF albino mouse assessed as protection against electroshock-induced seizure; type: functional
Procedure, shortened: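 Male CF mice were dosed orally, with the vehicle for po dosing being a 0.2% agar suspension. Protection against electroshock-induced seizures was examined at 500 mg/kg po. Activity is reported as ED50 in mg/kg po.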

[7] = tested on: Mus musculus; experiment: Antidepressant activity in CF albino mouse assessed as potentiation of dopa-induced response at 25 mg/kg, po relative to control; type: functional
Procedure, shortened: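 Male CF mice received 25 mg/kg orally in 0.2% agar suspension. The read-out was potentiation of the Dopa response. Results were graded on a plus-scale.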

[8] = tested on: Mus musculus; experiment: Antidepressant activity in CF albino mouse assessed as inhibition of reserpine-induced hypothermia at 25 mg/kg, po relative to control; type: functional
Procedure, shortened: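 Oral dosing was 25 mg/kg in 0.2% agar suspension to male CF mice. Antagonism of reserpine-induced hypothermia was measured and graded on a plus-scale.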

[9] = tested on: Mus musculus; experiment: Central nervous system depressant activity in po dosed CF albino mouse assessed as induction of sedation; type: functional, organism-based
[10] = tested on: Mus musculus; experiment: Central nervous system depressant activity in CF albino mouse assessed as induction of sedation at 500 mg/kg, po; type: functional, organism-based; parameters: dose 500 mg/kg; procedure, shortened: as §1
[11] = tested on: Mus musculus; experiment: Central nervous system depressant activity in CF albino mouse assessed as induction of sedation at 25 mg/kg, po; type: functional, organism-based; parameters: dose 25 mg/kg
[12] = tested on: Mus musculus; experiment: Toxicity in CF albino mouse at 500 mg/kg, po; type: organism-based; parameters: dose 500 mg/kg, route oral; conditions: in vivo
[13] = tested on: Mus musculus; experiment: Central nervous system depressant activity in CF albino mouse assessed as induction of sedation with arousability at 500 mg/kg, po; type: functional, organism-based; parameters: dose 500 mg/kg; procedure, shortened: as §1

SMILES | inhibition in vivo at 500 mg/kg [1] [%] | Activity [2] [%] | Activity [3] | Activity [4] | Activity [5] | ED50 [6] | Activity [7] [%] | inhibition in vivo at 25 mg/kg [8] [%] | Activity [9] | Activity [10] | Activity [11] | inhibition [1] | Activity [12] | Activity [13] | inhibition [8]
CN(C)CCN1N=C(c2ccccc2)CC2=C1CC(C)(C)CC2=O.[O-][Cl+3]([O-])([O-])O | 51 | 75 | inactive | Toxic | Toxic | 500 mg/kg | 51 | 26 | Dose-dependent effect | – | – | – | – | – | –
CCN(CC)CCN1N=C(c2ccccc2)C(C)C2=C1CC(C)(C)CC2=O.[O-][Cl+3]([O-])([O-])O (centres undefined) | 1 | 25 | – | Toxic | Toxic | 400 mg/kg | 26 | 0 | – | inactive | – | – | – | – | –
CCN(CC)CCN1N=C(c2ccc(F)cc2)CC2=C1CC(C)(C)CC2=O | 51 | 75 | inactive | Toxic | Toxic | 150 mg/kg | 51 | 26 | – | – | Active | – | – | – | –
CN1N=C(c2ccccc2)CC2=C1CC(C)(C)CC2=O | – | – | – | – | – | inactive | 26 | 51 | – | – | – | inactive | – | – | –
CC1(C)CC(=O)C(CC(=O)c2ccccc2)=C(NNC(=N)N)C1 | 1 | 25 | – | – | – | inactive | 51 | 76 | – | inactive | – | – | – | – | –
CN(C)CCN1N=C(c2ccc(F)cc2)CC2=C1CC(C)(C)CC2=O.O.O=C(O)C(=O)O | – | – | – | Toxic | Toxic | inactive | 26 | 26 | – | – | – | inactive | – | – | –
CC1(C)CC(=O)C2=C(C1)NN=C(c1ccccc1)C2 | – | – | – | – | – | inactive | 26 | 26 | – | – | – | inactive | – | – | –
CCOC(=O)NNC1=C(CC(=O)c2ccccc2)C(=O)CC(C)(C)C1 | 1 | 25 | – | – | – | inactive | 26 | 51 | – | inactive | – | – | – | – | –
CCN(CC)CCN1N=C(c2ccccc2)CC2=C1CC(C)(C)CC2=O.[O-][Cl+3]([O-])([O-])O | 26 | 50 | – | Toxic | Toxic | 225 mg/kg | 51 | 26 | – | Active | – | – | – | – | –
CN(C)CCN/N=C1/CC(C)(C)CC2=C1CC(c1ccccc1)=NN2CCN(C)C | – | – | – | – | – | inactive | – | – | – | – | – | inactive | – | – | –
CC1(C)CC(=O)C(CC(=O)c2ccccc2)=C(NNC(=O)c2ccncc2)C1 | 1 | 25 | – | – | – | inactive | 51 | 51 | – | inactive | – | – | – | – | –
CC1(C)CC(=O)c2cc(-c3ccccc3)nnc2C1 | 1 | 25 | – | Toxic | Toxic | 500 mg/kg | 26 | 26 | – | inactive | – | – | – | – | –
CCN(CC)CCn1nc(C)c(=O)c2c1CC(C)(C)CC2=O | – | – | – | – | – | inactive | 26 | 51 | – | – | – | inactive | – | – | –
CC1(C)CC(=O)C2=C(C1)N(CCO)N=C(c1ccccc1)C2.Cc1ccc(S(=O)(=O)O)cc1 | 1 | 25 | – | – | – | inactive | 51 | 26 | – | inactive | – | – | – | – | –
CN(C)CCCN1N=C(c2ccccc2)CC2=C1CC(C)(C)CC2=O.O.[O-][Cl+3]([O-])([O-])O | 1 | 25 | – | – | – | 500 mg/kg | 51 | 26 | – | inactive | – | – | – | – | –
CCN(CC)CCN1N=C(c2ccc(OC)cc2)CC2=C1CC(C)(C)CC2=O.[O-][Cl+3]([O-])([O-])O | 1 | 25 | – | – | – | 300 mg/kg | 26 | 0 | – | inactive | – | – | – | – | –
CCN(CC)CCN1N=C(c2ccc(Br)cc2)CC2=C1CC(C)(C)CC2=O | 26 | 50 | – | Toxic | Toxic | 100 mg/kg | 26 | 26 | – | Active | – | – | – | – | –
CC1(C)CC(=O)C(CC(=O)c2ccccc2)=C(NNc2ccncc2)C1 | 1 | 25 | – | – | – | inactive | 51 | 76 | – | inactive | – | – | – | – | –
CC1(C)CC(=O)C2=C(C1)N(C(N)=O)N=C(c1ccccc1)C2 | – | – | – | – | – | inactive | 51 | 26 | – | – | – | inactive | – | – | –
CC1(C)CC(=O)C2=C(C1)N(CCN1CCNCC1)N=C(c1ccc(Br)cc1)C2.Cl.O | 26 | 50 | – | – | – | inactive | 0 | 26 | – | Active | – | – | – | – | –
CC1(C)CC(=O)C2=C(C1)N(c1ccccc1)N=C(c1ccccc1)C2 | – | – | – | – | – | inactive | 0 | 26 | – | – | – | inactive | – | – | –
CCN(CC)CCN1N=C(c2cc(OC)c(OC)c(OC)c2)CC2=C1CC(C)(C)CC2=O.[O-][Cl+3]([O-])([O-])O | – | – | – | – | – | inactive | 26 | 51 | – | – | – | inactive | – | – | –
CCN(CC)CCN1N=C(c2ccccc2)CC2=C1CCCC2=O.[O-][Cl+3]([O-])([O-])O | – | – | – | – | – | 200 mg/kg | 51 | 26 | – | – | – | inactive | Toxic | – | –
CC1=NNC2=C(C1)C(=O)CC(C)(C)C2 | – | – | – | – | – | inactive | 51 | 0 | – | – | – | inactive | – | – | –
CC1(C)CC(=O)C2=C(C1)N(CCN1CCNCC1)N=C(c1ccc(F)cc1)C2.Cc1ccc(S(=O)(=O)O)cc1.O | – | – | – | – | – | inactive | 51 | 26 | – | – | – | inactive | – | – | –
CN(C)CCN1N=C(c2ccc(Br)cc2)CC2=C1CC(C)(C)CC2=O.[O-][Cl+3]([O-])([O-])O | 51 | 75 | – | – | – | 100 mg/kg | 51 | – | – | – | – | – | – | Active | inactive

— ChEMBL document CHEMBL3272220, “Central nervous system active 5-oxo-1,4,5,6,7,8-hexahydrocinnolines” (J Med Chem, 1976)
